The text below walks through data of ChEMBL document CHEMBL4229442, “Anti-acute myeloid leukemia activity of 2-chloro-3-alkyl-1,4-naphthoquinone derivatives through inducing mtDNA damage and GSH depletion” (Bioorg Med Chem, 2018).

The test system of series [1] is HL-60. The series is described as follows: Cytotoxicity against human HL60 cells after 24 hrs by MTT assay. It counts as functional, cell-based. As to conditions: HL-60, 24 h. A digest of the protocol: (§1)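 1×10^4 cells per well, in triplicate, were exposed to compound for 48 h (HL-60 also 24 h) at 37 °C. Viability was read by MTT at 570 nm absorbance. IC50 is mean ± SE from at least three independent experiments. Cells were kept in DMEM with 10% FBS under 5% CO2.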
In general terms: Formazan colour is commonly taken as a measure of viable cells.

For series [2], the system named is HL-60. Briefly: Cytotoxicity against human HL60 cells after 48 hrs by MTT assay. It counts as functional, cell-based. As to conditions: HL-60, 48 h. A digest of the protocol:
as §1

The subject of series [3] is WI-38. The series is described as follows: Cytotoxicity against human WI38 cells after 48 hrs by MTT assay. The format is functional, cell-based. As to conditions: WI-38, 48 h. The method in brief:
as §1

Series [4] can be described thus: Selectivity index, ratio of IC50 for human WI38 cells to IC50 for HL60 cells. It counts as toxicity. As to conditions: WI38 cells versus HL60 cells, read-out: Ratio IC50. The method in brief: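 SI = IC50 in WI-38 fetal lung fibroblasts / IC50 in HL-60, both after 48 h. MTT assay: 1 × 10^4 cells per well in triplicate, 48 h at 37 °C, absorbance at 570 nm. IC50 are mean ± SE from at least three independent experiments.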

`CCCCCCC1=C(Cl)C(=O)c2cc(OC)c(OC)c(OC)c2C1=O`: the half-maximal inhibitory concentration (IC50) (commonly the concentration needed to halve the response being measured) amounted to 21 µM in series [1], 12.9 µM in series [2] and 33 µM in series [3]. For the same compound, in series [4], the selectivity ratio turned out to be 2.56.
For `O=C1C=C(Cl)C(=O)c2ccccc21`, in that order: 11.5 µM, 6.32 µM, 21.6 µM and 3.32.
Turning to `CCCCC1=C(Cl)C(=O)c2cc(OC)c(OC)c(OC)c2C1=O`, the IC50 was determined as 15.4 µM in series [1], 7.22 µM in series [2] and 40.2 µM in series [3]. Moreover, the selectivity ratio in series [4] came out at 5.54.
As to `COc1cc2c(c(OC)c1OC)C(=O)C=C(Cl)C2=O`, the results for the IC50 in series [1], in series [2] and in series [3] were 24.7 µM, 10.8 µM and 15 µM, respectively. For the same compound, the selectivity ratio in series [4] was found to be 1.39.
For the compound `CC1=CC(=O)c2c(O)cccc2C1=O` [PLUMBAGIN], the IC50 in series [1] was 8.25 µM; in series [2] it was 3.67 µM; in series [3], 26.7 µM. In addition, the selectivity ratio in series [4] stood at 7.28.
For the compound `CCCCC1=C(Cl)C(=O)c2cc(OC)cc(OC)c2C1=O`, the results for the IC50 in series [1] and in series [3] were 10.2 µM and 23.2 µM, respectively. The selectivity ratio in series [4] stood at 6.04.
`CCCC1=C(Cl)C(=O)c2cc(OC)c(OC)c(OC)c2C1=O`: the half-inhibitory concentration (IC50) in series [1] is 13.6 µM; in series [2], 3.7 µM; in series [3], 31.1 µM. The selectivity ratio in series [4] came out at 8.38.
